According to ChEMBL document CHEMBL1153844, “Synthesis, crystal structure and anti-inflammatory properties of curcumin analogues” (2009):
Active and inactive are the calls of the source. The rule behind the calls is not given here.

Columns and labels:
J774.A1 [1] = assay: Antiinflammatory activity in mouse J774A1 cells assessed as inhibition of LPS-induced IL6 production at 10 uM preincubated for 3 hrs before LPS challenge measured after 21 hrs by ELISA; assay type: functional, cell-based
Procedure, shortened: (§1)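 J774A.1 mouse macrophage-like cells were plated overnight in DMEM with 10% FBS and penicillin/streptomycin at 1.2 × 10⁶/plate, 37 °C, 5% CO₂. They were pretreated 3 h with compound or vehicle, then given LPS for 21 h. TNF-α or IL-6 in the medium was measured by ELISA and normalized to total protein of the lysed cell pellet. Values are percent of LPS control, from three independent experiments (mean ± S.E.).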

J774.A1 [2] = assay: Antiinflammatory activity in mouse J774A1 cells assessed as inhibition of LPS-induced TNFalpha production at 10 uM preincubated for 3 hrs before LPS challenge measured after 21 hrs by ELISA; assay type: functional, cell-based; procedure, shortened: as §1
J774.A1 [3] = assay: Antiinflammatory activity in mouse J774A1 cells assessed as inhibition of LPS-induced IL6 production at 10 uM preincubated for 3 hrs before LPS challenge measured after 21 hrs by ELISA relative to control; assay type: functional; procedure, shortened: as §1
J774.A1 [4] = assay: Antiinflammatory activity in mouse J774A1 cells assessed as inhibition of LPS-induced TNFalpha production at 10 uM preincubated for 3 hrs before LPS challenge measured after 21 hrs by ELISA relative to control; assay type: functional; procedure, shortened: as §1
J774.A1 [5] = assay: Enhancement of LPS-induced TNFalpha production in mouse J774A1 cells at 10 uM preincubated for 3 hrs before LPS challenge measured after 21 hrs by ELISA; assay type: functional, cell-based; procedure, shortened: as §1
J774.A1 [6] = assay: Enhancement of LPS-induced IL6 production in mouse J774A1 cells at 10 uM preincubated for 3 hrs before LPS challenge measured after 21 hrs by ELISA; assay type: functional, cell-based; procedure, shortened: as §1

| SMILES | Activity (J774.A1 [1]) | Activity (J774.A1 [2]) | further results |
| --- | --- | --- | --- |
| COc1cc(/C=C/C(=O)/C=C/c2ccc(O)c(OC)c2)ccc1O | Active | Active | – |
| O=C1/C(=C/c2ccc(F)cc2)CCC/C1=C\c1ccc(F)cc1 | – | – | inhibition at 10 µM (J774.A1 [3]): 54.8%; inhibition at 10 µM (J774.A1 [4]): 65.3% |
| COc1cc(/C=C2\CCC/C(=C\c3ccc(O)c(OC)c3)C2=O)ccc1O | Active | Active | – |
| COc1cc(/C=C2\CC/C(=C\c3ccc(O)c(OC)c3)C2=O)ccc1O | Active | Active | – |
| O=C1/C(=C/c2ccc(O)cc2)CCC/C1=C\c1ccc(O)cc1 | Active | Active | – |
| O=C(/C=C/c1ccc(O)cc1)/C=C/c1ccc(O)cc1 | – | – | Activity (J774.A1 [5]): Active; Activity (J774.A1 [6]): Active |
